Results collected from several papers.
Protocols differ between the studies behind these lines.
Target: Ephrin type-A receptor 3 (EPHA3, Homo sapiens, UniProt P29320)
One construct used (P29320 1-983): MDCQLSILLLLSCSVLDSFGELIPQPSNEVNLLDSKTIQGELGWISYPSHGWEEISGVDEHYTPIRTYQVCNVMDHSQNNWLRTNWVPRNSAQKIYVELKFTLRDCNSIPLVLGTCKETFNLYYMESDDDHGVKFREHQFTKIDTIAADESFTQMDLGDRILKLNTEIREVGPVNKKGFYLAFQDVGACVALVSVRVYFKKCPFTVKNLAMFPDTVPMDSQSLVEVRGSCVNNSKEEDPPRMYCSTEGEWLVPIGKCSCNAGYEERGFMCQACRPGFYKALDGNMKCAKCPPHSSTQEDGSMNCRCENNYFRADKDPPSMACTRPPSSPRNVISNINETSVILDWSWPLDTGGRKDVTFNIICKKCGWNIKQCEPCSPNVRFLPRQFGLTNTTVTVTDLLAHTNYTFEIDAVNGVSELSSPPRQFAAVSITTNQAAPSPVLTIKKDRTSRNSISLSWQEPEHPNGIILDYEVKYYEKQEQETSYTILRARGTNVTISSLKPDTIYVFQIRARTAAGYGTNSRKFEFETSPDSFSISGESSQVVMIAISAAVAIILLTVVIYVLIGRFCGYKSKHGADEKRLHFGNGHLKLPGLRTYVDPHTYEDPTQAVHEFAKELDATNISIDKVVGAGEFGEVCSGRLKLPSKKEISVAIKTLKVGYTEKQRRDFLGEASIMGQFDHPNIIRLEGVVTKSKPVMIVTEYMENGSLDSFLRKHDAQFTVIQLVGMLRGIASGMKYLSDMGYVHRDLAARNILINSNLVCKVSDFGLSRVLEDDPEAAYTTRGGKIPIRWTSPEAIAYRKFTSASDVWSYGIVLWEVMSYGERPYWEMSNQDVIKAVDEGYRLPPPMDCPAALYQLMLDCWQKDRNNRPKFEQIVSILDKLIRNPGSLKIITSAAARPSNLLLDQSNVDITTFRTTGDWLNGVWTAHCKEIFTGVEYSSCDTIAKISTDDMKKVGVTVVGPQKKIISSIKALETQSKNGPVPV

O=C1Nc2ccc(Cl)cc2C1=Cc1cc(Cl)c(O)c(Cl)c1 has a remaining signal of 82.5% (cell-free assay; 0.5 µM).
Cc1ccc(NC(=O)c2ccc(C)c(C(F)(F)F)c2)cc1C#Cc1nn(C2CCC(O)CC2)c2ncnc(N)c12 (stereo not shown) has a remaining signal of 3% (cell-free assay; 10 µM).
Cc1ccc(Nc2nccc(N(C)c3ccc4c(C)n(C)nc4c3)n2)cc1S(N)(=O)=O has an inhibition of 30% (enzyme activity; inhibitor; 10 µM).
O=C(NC[C@@H]1[C@H]2CN(C(=O)OCc3cc(C(F)(F)F)cc(C(F)(F)F)c3)C[C@@H]12)c1ccc2[nH]nnc2c1 gave a remaining binding of 100% (cell-free assay; competition with immobilised ligand; 1 µM).
For CC(C)(C)c1nc2c(s1)c1nc(N)ncc1c1ccc(NS(=O)(=O)c3c(F)cccc3F)c(F)c12, the remaining activity was 92% (enzyme activity; inhibitor; radiometric; 1 µM).
The remaining signal of C#Cc1cccc(Nc2ncnc3cc(OCCOC)c(OCCOC)cc23)c1 is reported as 93.2% (cell-free assay; 0.5 µM).
CN(C)C1CCN(CC#Cc2nn(C3CCCC3)c3nc(NCc4ccccc4)ncc23)C1 (stereo not shown) gave an inhibition of -3% (enzyme activity; inhibitor; FRET; 10 µM).
For CCN(CC)c1ccc(C2=NNC(=O)CC2C)cc1[N+](=O)[O-] (stereo not shown), the remaining activity was 100% (enzyme activity; inhibitor; 10 µM).
CCOCCn1cc(C(=O)Nc2ccc(-n3nc(-c4cccnc4)cc3C(F)(F)F)cn2)ccc1=O has a remaining binding of 99% (cell-free assay; competition with immobilised ligand; 1 µM).
The remaining activity of Cc1cnc(NC2CCOCC2)nc1-n1cnc(C(=O)NC(CN)c2cc(F)cc(Cl)c2)c1 (stereo not shown) is reported as 123% (enzyme activity; inhibitor; radiometric; 1 µM).
CNC(=O)c1cc(Oc2ccc(NC(=O)Nc3ccc(Cl)c(C(F)(F)F)c3)cc2)ccn1 has an inhibition of 95% (enzyme activity; inhibitor; 10 µM).
Nc1ncnc2occ(-c3ccc(NC(=O)Nc4cc(C(F)(F)F)ccc4F)cc3)c12 gave a remaining signal of 16% (cell-free assay; 20 µM).
The remaining binding of CO[C@@H](C)c1c(Nc2ccc([C@@H](N(C)C(=O)C3CCS(=O)(=O)CC3)C(F)(F)F)cc2)cnc2cc(Cl)nn12 is reported as 90% (cell-free assay; competition with immobilised ligand; 1 µM).
CCCOc1ccc(OC)c(F)c1C(=O)c1ccc(C(=O)N[C@@H]2CNC[C@H]2NC(=O)c2ccc3[nH]ncc3c2)cc1 gave a remaining activity of 61% (enzyme activity; inhibitor; 10 µM).
Cc1nc(N2CC[C@@H](O)C2)ncc1-c1cc(C(F)(F)F)cc2[nH]ncc12 has a remaining binding of 94% (cell-free assay; competition with immobilised ligand; 1 µM).
CN(c1nccc(-c2cnn3ncccc23)n1)C1CC1 gave a remaining binding of 100% (binding; 1 µM).
With Cc1noc([C@H]2C[C@@H](c3ccc(C(F)(F)F)cc3)CN(C(=O)N3CCS(=O)(=O)C3)C2)n1 the remaining binding was 100% (cell-free assay; competition with immobilised ligand; 1 µM).
CCN(CC)CCNC(=O)c1c(C)[nH]c(/C=C2\C(=O)Nc3ccc(F)cc32)c1C gave a remaining signal of 84% (cell-free assay; 0.5 µM).
With O=C(O)[C@@H]1[C@@H](Cn2nnc3ccccc3c2=O)CC[C@H]1C(=O)c1ccc(OCCC2CCOCC2)cc1 the remaining binding was 100% (cell-free assay; competition with immobilised ligand; 1 µM).
Nc1nc(Nc2ccc(S(N)(=O)=O)cc2)nn1C(=O)c1c(F)cccc1F has a remaining signal of 107% (cell-free assay; 0.5 µM).
With COc1ccc2c(c1)O[C@@H](c1ccc(OC)c(OC)c1)C[C@H]2NC(=O)C1(c2ccc3c(c2)OC(F)(F)O3)CC1 the remaining binding was 91% (cell-free assay; competition with immobilised ligand; 1 µM).
CNC(=O)c1cc2c(Oc3ccc(NC(=O)C4(C(=O)Nc5ccc(F)cc5)CC4)cc3)ccnc2cc1OC has an inhibition of 95% (enzyme activity; inhibitor; radiometric; 1 µM).
